The results in this text go back to the RNAGym collection of RNA variant scans (doi:10.1126/science.aae0568).

First the molecules themselves.
B1: tRNA (parent)
chain: GUUCCGUUGGCGUAAUGGUAACGCGUCUCCCUCCUAAGGAGAAGACUGCGGGUUCGAGUCCCGUACGGAACG

This sample holds only a part of the variants without activity.

The variants in this series derive from B1. Put plainly: yeast fitness relative to wild type (ratio to wild type); higher = fitter; tRNA-Arg(CCU), competitive growth, 37 C, YPD. A digest of the protocol: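 The tRNA-Arg(CCU) gene variants were made by chemical synthesis with a 3% per-site mutation rate at 69 sites and inserted at the native genomic locus of Saccharomyces cerevisiae. After pooling, the strains were competed in YPD at 37°C for 24 hours in six parallel replicates. Gene amplicons from the start population and each end population were read by 100-nucleotide paired-end sequencing, and Darwinian fitness relative to wild type was taken from genotype frequency changes. Genotypes needed ≥ 100 starting reads, and estimates < 0.5 were set to 0.5.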
With C5G A65C, the yeast fitness amounted to 0.775. With C5G C30G A65C C66U, the yeast fitness was at most 0.5. To C5G C22A A37G G50C belongs 0.55. C5G C30A A36G: the yeast fitness turned out to be 0.568. Turning to C5A A36G A42C A43U, the yeast fitness is at most 0.5. C5A C33G: the yeast fitness stood at 0.698. As to C5G A36U C46G C62A A69C, the yeast fitness was at most 0.5. To C5G C30G C31A G50A U54C U59A belongs 0.596; to C5G C11U G25C G52U, 0.618; to C5G A36U G41A A65U, 0.549. C5A A36C A69C: the yeast fitness worked out at 0.539. With C5G A14U A43U U54C, the yeast fitness was found to be 0.666.

As for C4U U35C A45G C49G G56A A65C, the yeast fitness was at most 0.5. With C5G A20U G56A, the yeast fitness came out at 0.572. As for C5G C30A C34G, the yeast fitness is at most 0.5. To C4U U35C belongs 0.715; to C4U U35A, 0.659. With C5A A14U A15C C24G U26A, the yeast fitness is 0.78.

For C5A A36C, the yeast fitness turned out to be 0.608. For C5A A36U, the yeast fitness was found to be 0.678. For C5A G52A G56A G58C, the yeast fitness is at most 0.5. Consider C5G A43U U64C, for which the yeast fitness came to 0.703. Regarding C5A C24G U26A C29G U32A G48A C66G G67U, the yeast fitness is at most 0.5. For C5A U8G C27U A45G U53C, the yeast fitness is at most 0.5.

Consider C5A U16G A21C C24U C30A U59G, for which the yeast fitness is at most 0.5. In the case of C5G C27G C34G G63C C66U, the yeast fitness was at most 0.5.

C5A C31G U47A: the yeast fitness was 0.745.

C5A G58C C60A A70C: the yeast fitness is at most 0.5. Take C5A C30A G44A: the yeast fitness worked out at 0.584. Consider C5G A14C U16A C30U G38C G41C C46G, for which the yeast fitness is at most 0.5.

With C5G A15U G63A, the yeast fitness came out at 0.551. To C5A C11U C34A A40U A42U C49A G50C A57C C66G belongs at most 0.5. As for C5A A43U U47C, the yeast fitness turned out to be 0.543. To C5G C11A A40C U59C belongs at most 0.5; to C5A C24U A37G A40G A42U C49U, at most 0.5; to C5A G17A C66U, 0.587. For C5G A21G G41A, the yeast fitness came out at 0.503.

Turning to C5G A14U G18A A21U A42G G56C, the yeast fitness is at most 0.5. Regarding C5A A40C C46U G52C, the yeast fitness was found to be 0.547. C5G A43U C61G: the yeast fitness was at most 0.5. C5A G18A G25A C31U U47C C61U: the yeast fitness is at most 0.5.

In the case of C5A G17A C46A C55A, the yeast fitness is at most 0.5. Turning to C5A G18C C46U, the yeast fitness amounted to 0.557. Turning to C5A G12C, the yeast fitness worked out at 0.746. To C5A G25A U28C C31U A40C A42G belongs at most 0.5. For C5A C46A, the yeast fitness is 0.97. To C5A U19G A43U belongs 0.656. Regarding C5A A14U U53A U59G, the yeast fitness turned out to be 0.597. As to C5A C22U G39A A45C, the yeast fitness is at most 0.5.

For the variant C5G A14U C49A A57G, the yeast fitness amounted to 0.639.

With C5A C27U C31G A43C C49G G52C U59A, the yeast fitness is at most 0.5. To C5A A20G G39C G52A belongs 0.593. For C5A G10C C24G, the yeast fitness was at most 0.5. C5G A14G G17A U32C G56C A69U: the yeast fitness was at most 0.5. With C5G A15U U28C, the yeast fitness is at most 0.5. To C5G C27A A37C C55G belongs at most 0.5; to C5A C22A G50C G58A A69C, 0.607; to C5A A14U A21C C61U, at most 0.5. Turning to C5G C24A, the yeast fitness was 0.96. Take C5G C24G: the yeast fitness stood at 0.604. Turning to C5G C27U A57U, the yeast fitness is at most 0.5. As to C4U U53G, the yeast fitness came out at 0.558. To C5A A57U G68U A70G belongs 0.541; to C5A A20C C29U C34A C46A G50A A57U C66U, at most 0.5. As for C5A G17A G25A G48C, the yeast fitness was at most 0.5.

As for C5A U28C U35C C66U, the yeast fitness was at most 0.5. For the variant C5A A70G, the yeast fitness was 0.922. C5G A21G: the yeast fitness was found to be 0.997. Regarding C5G C11G C31G, the yeast fitness is at most 0.5.

Consider C5A U16C A45G G50A, for which the yeast fitness was at most 0.5. C5G C29U G39A G58C A69U: the yeast fitness is at most 0.5. To C5A C24G A36G A65U belongs at most 0.5; to C5A A65C, 0.839.

On to C5A A15C C29A A42C A45G G56C, for which the yeast fitness was at most 0.5. In the case of C5A U8C C11U C31A A37U G67C, the yeast fitness was at most 0.5. Regarding C5A A14G C31U C34U C60G G63A, the yeast fitness was at most 0.5. With C4U U28A A57C C61A, the yeast fitness is at most 0.5. Turning to C5G A20C C33U C62G, the yeast fitness was at most 0.5. Take C5A C11A C30U C31A G58A G67C: the yeast fitness came to 0.548. As for C5G A15C U32C C46U U53G, the yeast fitness is at most 0.5. To C5A U16G A20G C29G belongs 0.601.

Regarding C5A C11G C30U A36C A42G C61G, the yeast fitness was at most 0.5.

For the variant C4U U32A, the yeast fitness turned out to be 0.712. For C5A C11A, the yeast fitness is 0.592.
